Test results from paper PMC8725320 (Biochimica et biophysica acta. Bioenergetics, 2021).
Where “and” joins values, the source holds several entries; their conditions need not be identical. Equal entries are not always repeated. Where two headings read alike, the source gives them in different places.

Assays:
[1] = test system: Oxidative Phosphorylation; type: biochemical, mouse
In short: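 Mouse liver, kidney, heart and skeletal muscle mitochondria were isolated and diluted in mannitol–sucrose buffer. Run at 25°C in KCl/MOPS medium at pH 7.0 with 5 mM MgCl2, 10 mM phosphate, 20 μM AP5A, luciferin and luciferase. Eight ADP levels from 0 to 125 μM; start with 10 mM glutamate + 10 mM succinate. Luminescence read each minute for 7–10 min against ATP standards; at least duplicate. ADP3− computed from ΣADP.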

[2] = target: adenine nucleotide translocase (ANT); settings: read-out: ANT-ADP dissociation constant, KdADP^3−; free ion ADP^3−; cited from earlier work
Adenylate Kinase = Adenylate Kinase (Mus musculus, UniProt Q9WTP6); type: biochemical
Creatine Kinase = type: biochemical, mouse; settings: 10 mM phosphocreatine, 20 μM AP5A, mean
In short: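 Creatine kinase pathway in isolated mouse tissue mitochondria. Started by adding 10 mM phosphocreatine, with 20 μM AP5A to block AK. Run at 25°C in pH 7.0 medium with 100 mM KCl, 50 mM MOPS, 5 mM MgCl2, 10 mM phosphate, D-luciferin and luciferase. ADP at eight concentrations from 0 to 125 μM. Luminescence read each minute over 7–10 min against ATP standard curves; at least duplicate.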

[3] = test system: Oxidative Phosphorylation; type: biochemical; settings: human skeletal muscle mitochondria, glutamate + succinate, 20 μM AP5A, mean
In short: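 Isolated human skeletal muscle mitochondria, diluted in mannitol–sucrose buffer. Firefly luciferase ATP-accumulation assay at 25°C in KCl/MOPS medium at pH 7.0 with 5 mM MgCl2, 10 mM phosphate, glucose, EGTA, DTT and 0.2 g% BSA, plus 20 μM AP5A. ADP at eight levels from 0 to 125 μM (ΣADP). Started with 10 mM glutamate + 10 mM succinate. RLU read per minute over 7–10 min; at least duplicate.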

[4] = test system: Oxidative Phosphorylation; test: Polarography; type: biochemical; settings: mouse skeletal muscle mitochondria, five preparations, creatine kinase clamp, 5 mM ATP, 37°C
In short: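 Mouse skeletal muscle mitochondria from five preparations, resuspended in mannitol-sucrose buffer, oxidised 10 mM glutamate + 10 mM succinate at 37°C. O2 consumption was recorded continuously. Steady-state ADP was clamped over a range by varying the phosphocreatine/creatine ratio, with 5 mM ATP and saturating creatine kinase. K0.5 was expressed as total ADP and as ADP3−.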

[5] = test system: Oxidative Phosphorylation; settings: cited from earlier work
[6] = target: adenine nucleotide translocase (ANT); test: Carboxyatractyloside titration of OxPhos with Easson-Stedman analysis; type: biochemical; settings: read-out: CAT-ANT Kd; human skeletal muscle mitochondria; Easson-Stedman equation; low [ADP] 6.25 and/or 12.5 μM; n=27
In short: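 Human skeletal muscle mitochondria, oxidising glutamate + succinate, were mixed with reaction mix containing 20 μM AP5A, one ADP level (6.25, 12.5 or 25 μM) and one of eight CAT levels (0–5.0 nM). After 5 min for binding, substrate was added to start the reaction. ATP output was followed by luciferase light at 25°C, at least in duplicate. The Easson-Steadman equation gave Kd and ANT concentration.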

[7] = mouse heart mitochondria, glutamate + succinate, 20 μM AP5A, mean
[8] = mouse kidney mitochondria, glutamate + succinate, 20 μM AP5A, mean
[9] = mouse liver mitochondria, glutamate + succinate, 20 μM AP5A, mean
[10] = mouse skeletal muscle mitochondria, glutamate + succinate, 20 μM AP5A, mean
[11] = mouse heart mitochondria, no AP5A, mean
[12] = mouse kidney mitochondria, no AP5A, mean
[13] = mouse skeletal muscle mitochondria, no AP5A, mean
[14] = mouse skeletal muscle mitochondria

SMILES: Nc1ncnc2c1ncn2[C@@H]1O[C@H](COP(=O)(O)OP(=O)(O)O)[C@@H](O)[C@H]1O [ADP]
- K0.5ADP^3− for OxPhos, heart ([1]; mouse heart mitochondria, free ion ADP^3− calculated from ΣADP): 1.9 μM and ~ 1.9 μM
- Vmax, Oxidative Phosphorylation, Heart [1, 7]: 242.4 nmol ATP min^−1 mg^−1
- nH (Hill exponent), Oxidative Phosphorylation, Heart [1, 7]: 1.35
- K0.5ADP^3− for OxPhos, kidney ([1]; mouse kidney mitochondria, free ion ADP^3− calculated from ΣADP): 1.9 μM and ~ 1.9 μM
- Vmax, Oxidative Phosphorylation, Kidney [1, 8]: 109.9 nmol ATP min^−1 mg^−1
- nH (Hill exponent), Oxidative Phosphorylation, Kidney [1, 8]: 1.45
- K0.5ADP, Oxidative Phosphorylation, Liver ([1]; mouse liver mitochondria, glutamate + succinate 10 mM + 10 mM, 20 μM AP5A, 25°C, pH 7.0, ΣADP, mean): 22.3 µM
- Vmax, Oxidative Phosphorylation, Liver [1, 9]: 59.9 nmol ATP min^−1 mg^−1
- nH (Hill exponent), Oxidative Phosphorylation, Liver [1, 9]: 1.33
- K0.5ADP^3−, Luciferase ([1]; mouse skeletal muscle mitochondria, same five preparations, 25°C, free ion ADP^3−): 1.9 ± 0.1 μM and 1.9 ^* μM
- K0.5ADP (ΣADP), Luciferase ([1]; mouse skeletal muscle mitochondria, same five preparations, 25°C, glutamate + succinate): 11.9 ± 0.6 µM and 11.9 µM
- K0.5ADP^3− for OxPhos, skeletal muscle ([1]; mouse skeletal muscle mitochondria, free ion ADP^3− calculated from ΣADP): 1.9 μM and ~ 1.9 μM
- K0.5ADP, Oxidative Phosphorylation, Muscle ([1]; mouse skeletal muscle mitochondria, glutamate + succinate, 20 μM AP5A, 25°C, pH 7.0, ΣADP, mean): 11.9 µM
- Vmax, Oxidative Phosphorylation, Muscle [1, 10]: 553.5 nmol ATP min^−1 mg^−1
- nH (Hill exponent), Oxidative Phosphorylation, Muscle [1, 10]: 1.19
- Kd [2]: ~4000 nM
- K0.5ADP, Adenylate Kinase, Heart (Adenylate Kinase; mouse heart mitochondria, no AP5A, 25°C, pH 7.0, mean): 54.9 µM
- Vmax, Adenylate Kinase, Heart (Adenylate Kinase; [11]): 30.2 nmol ATP min^−1 mg^−1
- nH (Hill exponent), Adenylate Kinase, Heart (Adenylate Kinase; [11]): 1.85
- K0.5ADP, Adenylate Kinase, Kidney (Adenylate Kinase; mouse kidney mitochondria, no AP5A, 25°C, pH 7.0, mean): 64.3 µM
- Vmax, Adenylate Kinase, Kidney (Adenylate Kinase; [12]): 102.3 nmol ATP min^−1 mg^−1
- nH (Hill exponent), Adenylate Kinase, Kidney (Adenylate Kinase; [12]): 1.74
- K0.5ADP, Adenylate Kinase, Liver (Adenylate Kinase; mouse liver mitochondria, no AP5A, 25°C, pH 7.0, mean): 84.0 µM
- nH (Hill exponent), Adenylate Kinase, Liver (Adenylate Kinase; mouse liver mitochondria, no AP5A, mean): 1.53
- K0.5ADP, Adenylate Kinase, Muscle (Adenylate Kinase; mouse skeletal muscle mitochondria, no AP5A, 25°C, pH 7.0, mean): 78.0 µM
- Vmax, Adenylate Kinase, Muscle (Adenylate Kinase; [13]): 25.7 nmol ATP min^−1 mg^−1
- nH (Hill exponent), Adenylate Kinase, Muscle (Adenylate Kinase; [13]): 1.68
- K0.5ADP, Creatine Kinase, Heart (Creatine Kinase; mouse heart mitochondria, 25°C, pH 7.0): 24.4 µM
- Vmax, Creatine Kinase, Heart (Creatine Kinase; mouse heart mitochondria): 273.9 nmol ATP min^−1 mg^−1
- nH (Hill exponent), Creatine Kinase, Heart (Creatine Kinase; mouse heart mitochondria): 1.00
- K0.5ADP, Creatine Kinase, Kidney (Creatine Kinase; mouse kidney mitochondria, 25°C, pH 7.0): 37.8 µM
- Vmax, Creatine Kinase, Kidney (Creatine Kinase; mouse kidney mitochondria): 28.7 nmol ATP min^−1 mg^−1
- nH (Hill exponent), Creatine Kinase, Kidney (Creatine Kinase; mouse kidney mitochondria): 1.00
- K0.5ADP, Creatine Kinase, Muscle (Creatine Kinase; mouse skeletal muscle mitochondria, 25°C, pH 7.0): 36.3 µM
- Vmax, Creatine Kinase, Muscle (Creatine Kinase; [14]): 944.2 nmol ATP min^−1 mg^−1
- nH (Hill exponent), Creatine Kinase, Muscle (Creatine Kinase; [14]): 1.07
- Vmax [3]: 251.9 nmol/min/mg
- nH [3]: 1.16
- K0.5ADP ([3]; ΣADP): 11.1 ± 0.8 µM and 11.1 µM
- K0.5ADP^3−, Polarography ([4]; free ion ADP^3−): 4.4 ± 0.4 µM and 4.4 µM
- K0.5ADP (ΣADP), Polarography ([4]; glutamate + succinate): 13.1 ± 1.3 µM and 13.1 µM
- Hill exponent, nH, in vivo ([5]; in vivo OxPhos vs [ADP], sigmoidal relationship): ~2.0
- OxPhos K0.5ADP in vivo ([5]; intact contracting mammalian skeletal muscle, 31P-MRS): 20 to 40 µM

SMILES: Nc1ncnc2c1ncn2[C@@H]1O[C@H](COP(=O)(O)OP(=O)(O)OP(=O)(O)OP(=O)(O)OP(=O)(O)OC[C@H]2O[C@@H](n3cnc4c(N)ncnc43)[C@H](O)[C@@H]2O)[C@@H](O)[C@H]1O [AP5A, diadenosine pentaphosphate, reference compound]
- AK activity in the presence of AP5A (Adenylate Kinase; AP5A present at 20 μM, Figure S-8a, S-8b): not detectable

SMILES: C=C1[C@@H]2CC[C@H]3[C@]4(C)C[C@H](O[C@@H]5O[C@H](CO)[C@@H](OS(=O)(=O)O)[C@H](OS(=O)(=O)O)[C@H]5OC(=O)CC(C)C)CC(C(=O)O)(C(=O)O)[C@H]4CC[C@]3(C2)[C@H]1O [CAT, Carboxyatractyloside]
- Kd [6]: 0.048 ± 0.002 nM
